A3G deaminase: blocks human APOBEC3G single-stranded DNA deamination; Q9HC16; recombinant A3G, ssDNA deamination FAM/TAMRA fluorescence; inhibition, % at 20 µM; 330,000 tested, 0.28% active; AID 493012;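 active = inhibition of at least 40% at 20 µM, with no more than 30% in the related APOBEC3A deaminase screen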
UCH37 DUB inh: blocks the human deubiquitinase UCH37 | Q9Y5K5 | purified proteasome/UCH37, Ub-AMC cleavage fluorescence | inhibition, % (no concentration beside the values) | 330,000 tested, 0.33% active;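 active = mean inhibition over replicate wells above about 20%, limit read from the data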
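Material: human UCH37 enzyme supplied as purified proteasome complex / Amount: 0.15 nM proteasome as dispensed / Buffer or medium: pH 7.4 Tris-HCl (50 mM) with ovalbumin, ATP-MgCl2, DTT / Times: preincubation 30 min, reaction 25 min, room temperature / Technique: AMC fluorescence from Ub-AMC cleavage, excitation 355 nm, emission 460 nm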
APOBEC3A inh: blocks human APOBEC3A ssDNA deamination | recombinant A3A, FAM/TAMRA ssDNA deamination fluorescence | inhibition, % at 20 µM | 330,000 tested, 0.41% active;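 active = at least 40% inhibition at 20 µM here, with at most 30% in a related deaminase screen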
Target sequence (P31941 whole entry, looked up): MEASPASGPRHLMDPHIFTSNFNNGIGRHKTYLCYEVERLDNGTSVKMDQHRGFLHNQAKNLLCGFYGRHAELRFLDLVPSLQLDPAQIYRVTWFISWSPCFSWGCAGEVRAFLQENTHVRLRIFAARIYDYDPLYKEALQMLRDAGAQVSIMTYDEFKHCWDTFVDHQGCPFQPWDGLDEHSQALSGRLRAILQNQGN
GASC-1 inh: blocks human GASC-1 demethylase activity; inhibition, % at 2.35 µM; GST-JMJD2C(1-420) H3K9me3 demethylation, DELFIA europium; 330,000 tested, 0.069% active;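 active = more than half of a compound's replicate wells show inhibition beyond 50%, single wells judged on their own value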;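 note: signal counts dimethyl H3K9 product captured on neutravidin plate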
Target sequence (Q9H3R0 1-420 limits assumed): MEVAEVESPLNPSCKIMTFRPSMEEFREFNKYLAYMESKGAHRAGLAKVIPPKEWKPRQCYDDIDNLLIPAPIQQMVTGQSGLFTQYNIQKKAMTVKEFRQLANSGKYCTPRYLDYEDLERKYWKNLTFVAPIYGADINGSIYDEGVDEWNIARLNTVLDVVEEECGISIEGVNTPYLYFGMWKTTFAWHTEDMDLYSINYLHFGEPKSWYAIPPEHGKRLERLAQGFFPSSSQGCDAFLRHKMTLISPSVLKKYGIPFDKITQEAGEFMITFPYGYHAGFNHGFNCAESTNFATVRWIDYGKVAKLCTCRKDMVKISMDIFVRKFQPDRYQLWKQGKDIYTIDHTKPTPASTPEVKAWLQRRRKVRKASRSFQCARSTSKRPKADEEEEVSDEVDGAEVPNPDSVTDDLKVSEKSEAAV
A3A conf: APOBEC3A (human) deaminase inhibition, confirmed | shares compounds with APOBEC3A inh | recombinant A3A, ssDNA deaminase UDG fluorescence assay | inhibition, % at 20 µM | 1,400 tested, 63% active;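 active = inhibition reaching a set limit, 80% of the first screen's cutoff, at 20 µM in any replicate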
UDG ctr A3A: inhibits UDG, flagging false APOBEC3A inhibitors; shares compounds with APOBEC3A inh; UDG counterscreen, FAM/TAMRA uracil oligo fluorescence; inhibition, % at 20 µM; 1,000 tested, under 10 active; AID 504714; call rule not given here
A3G conf: confirmation of human APOBEC3G DNA deaminase inhibitors; shares compounds with A3G deaminase; recombinant A3G ssDNA deaminase, UDG/FAM-TAMRA fluorescence; inhibition, % at 20 µM; 890 tested, 72% active;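 active = inhibition reaching a set limit in any replicate at 20 µM, the limit being 80% of the first screen's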
UDG ctr A3G: inhibits E. coli UDG, flagging false APOBEC3G inhibitors; inhibition, % at 20 µM; 710 tested, under 10 active; UDG counterscreen, FAM/TAMRA oligo fluorescence; shares compounds with A3G deaminase;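 active = compounds giving 40% or more inhibition at 20 µM in any one of the three replicates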;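 note: inhibitors lower the FAM signal released by uracil excision and alkaline cleavage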
Numbers stand for hits; . = inactive; / = no result shown. An excerpt weighted towards active compounds, which were near 0.97% of everything screened.

SMILES | A3G deaminase | UCH37 DUB inh | APOBEC3A inh | GASC-1 inh | A3A conf | UDG ctr A3A | others
ON=Cc1ccc(OCc2ccccc2)c(Cl)c1 | / | . | / | / | / | /
C=CCN1C(=O)C(=Nn2cnnc2)c2ccccc21 | / | . | / | / | / | /
O=C(NN=Cc1ccsc1)c1ccc2c(c1)OCO2 | / | . | / | / | / | /
CC1=CC(C)C(C[N+]2(C)CCCCC2)C(C)C1 (stereo not given) | . | . | 58 | . | 56 | .
CCOc1ccc(NC(=S)NCCCN2CCN(c3ccc(OC)cc3)CC2)cc1 | . | . | . | . | / | /
CCn1c(SCC(=O)NN=C(C)c2ccncc2)nnc1-c1ccccc1 | / | . | / | / | / | /
C[N+]1=C2CCCCCN2C(O)(c2ccccc2)C1 (stereo not given) | . | . | 69 | . | 72 | .
COc1ccc(NC(=O)C(C)Oc2ccc(C(C)=NO)cc2)cc1 (stereo not given) | / | . | / | / | / | /
C[N+](C)(C)CCN1C(=O)CSC1=O | . | . | 55.1 | . | 48.2 | .
CC(=C/c1ccccc1)/C=N/n1c(-c2ccncc2)n[nH]c1=S | 61.4 | / | . | . | / | / | A3G conf=94.3;UDG ctr A3G=.
CC(=NNC(=S)NC1CCCCC1)c1cccc(C(F)(F)F)c1 | / | . | / | / | / | /
Cc1cccc(C(=O)N2CCC(N3CCC(C(=O)N4CCOCC4)CC3)CC2)c1 | . | . | . | . | / | /
Cc1cc(C=O)c(C)n1-c1cc(C(=O)O)cc(C(=O)O)c1 | . | . | 63.7 | . | 63.9 | .
O=[N+]([O-])c1ccc(C2CCCCC2=NOCc2ccc(F)cc2)c([N+](=O)[O-])c1 (stereo not given) | / | . | / | / | / | /
CC(O)=C(C#N)c1nc2ccccc2[nH]1 | / | . | / | / | / | /
CC(/C=C/c1ccccc1)=NNC(=O)CCc1ccccc1 | / | . | / | / | / | /
C[C@@H]1CCC(=O)N(CC[C@H](N=[N+]=[N-])c2ccccc2)CC1 | . | . | . | . | / | /
COc1ccc(C=NNC(=O)C(C)Sc2ccccn2)cc1[N+](=O)[O-] (stereo not given) | / | . | / | / | / | /
COc1ccc2c(CC(=O)Nc3ccc(OC)c(S(=O)(=O)N4CCOCC4)c3)coc2c1 | . | . | . | . | / | /
O=C(/C=C/c1ccco1)N1CCN(S(=O)(=O)c2cccc([N+](=O)[O-])c2)CC1 | . | . | 65 | . | 62 | .
O=C(CC(=O)NN=Cc1ccccc1)NCc1ccccc1 | / | . | / | / | / | /
Cn1cc(/C=N/NC(=O)c2cc3cc(Br)ccc3o2)c2ccccc21 | . | / | 52 | . | 58 | .
COc1ccc(NC(=O)CSc2nc3ccsc3c(=O)n2Cc2ccccn2)c(OC)c1 | . | . | 42.6 | . | . | .
CCC(/C=C1\Sc2ccc(OC)cc2N1CC)=C\c1sc2ccc(OC)cc2[n+]1CCCS(=O)(=O)[O-] | . | . | . | . | / | /
COc1ccc(CSCC(=O)NN=Cc2ccc(OCC(=O)NCc3ccco3)cc2)cc1 | / | . | / | / | / | /
SMILES | A3G deaminase | UCH37 DUB inh | APOBEC3A inh | GASC-1 inh | A3A conf | UDG ctr A3A | others
C[N+](C)(C)CCCN(Cc1ccc2c(c1)OCO2)C(=O)NC1CCCCC1 | . | . | 56.3 | . | 72.3 | .
Cc1ccc(-n2nnnc2CNC(=O)C2CC(=O)N(c3ccccc3)C2)cc1C (stereo not given) | . | . | . | . | / | /
O=C(O)c1ccc(CSc2n[nH]c(-c3ccco3)n2)cc1 | . | . | 85 | . | 59 | .
CN(C)S(=O)(=O)c1ccc(-c2csc(NN=Cc3ccco3)n2)cc1 | / | . | / | / | / | /
O=C(NC1CC1)C1=C[C@H](C2CC2)C[C@H](OCCCCO)O1 | . | . | . | . | / | /
CCOc1ccc(-n2c(N)c(C(=O)N3CCN(C)CC3)sc2=S)cc1 | . | . | . | . | / | /
N=C1/C(=C\c2ccc(SCc3ccccc3)o2)C(=O)N=C2SC(CC(=O)N3CCOCC3)=NN12 | . | . | . | . | / | /
CC(C)(C)c1ccc(CCC2OCC(C[N+]3(C)CCOCC3)O2)cc1 (stereo not given) | . | . | 45.1 | . | 72.6 | .
CCN(CC)c1ccc(C=NNC(=O)Nc2nonc2N)cc1 | / | . | / | / | / | /
Cc1c(C(=O)O)oc2c1C(=NO)CCC2 | / | . | / | / | / | /
COc1ccc(C(=O)ON=C2CCCc3nonc32)cc1 | / | . | / | / | / | /
O=C(/C=C/c1ccccc1)OCCCCN=C1NS(=O)(=O)c2ccccc21 | . | . | 83 | . | . | /
O=C1c2ccccc2C(=O)c2c1ccc1c(=O)n(C3CCCCC3)[nH]c21 | . | . | . | . | / | /
COc1ccc(OCc2nn[nH]n2)cc1 | . | . | 56 | . | . | .
CCCCCCCC[n+]1c(C)n(-c2ccccc2)c2ccc(NC(C)=O)cc21 | . | . | 42 | . | 70 | .
CC(=O)Nc1ccc(C(=O)NN=Cc2ccncc2)cc1 | / | . | / | / | / | /
Cc1ccc(N=Cc2cccc(O)c2O)c(C)c1 | 75.0 | . | . | . | / | / | A3G conf=31.0
CCCCn1c(N)c(N(CC)C(=O)c2ccc(Cl)c([N+](=O)[O-])c2)c(=O)[nH]c1=O | . | . | 50 | . | . | /
C[N+]1(CC(=O)OCCCc2ccccc2)CCCC1 | . | . | 54.9 | . | 81.0 | .
Nc1cc(N)nc(SCC(=O)Nc2ccc(Br)cc2Cl)n1 | . | / | 58 | . | 56 | .
CSc1ccc(S(=O)(=O)N2CCC(C(=O)NCC3CCCO3)CC2)cc1 (stereo not given) | . | . | 63 | . | 56 | .
Cc1occc1C(=O)NN=CC1=C(N2CCOCC2)/C(=C\c2ccc(Cl)cc2)CC1 | / | . | / | / | / | /
NC(=O)c1c(NC(=O)CSc2nnc(-c3ccco3)n2-c2ccccc2)sc2c1CCC2 | . | . | 41 | . | 46 | .
Cc1[nH]c(=O)c(C#N)c(C)c1CCC(=O)NCc1ccc(Cl)cc1 | . | . | 70.6 | . | . | .
CC(C)(C)c1cc(C(=S)N2CCN(CCO)CC2)cc(C(C)(C)C)c1O | 61 | . | . | . | / | / | A3G conf=56;UDG ctr A3G=.
SMILES | A3G deaminase | UCH37 DUB inh | APOBEC3A inh | GASC-1 inh | A3A conf | UDG ctr A3A | others
COc1ccc2[nH]c(O)c(N=O)c2c1 | . | . | 54.1 | . | 53.3 | .
CC(=O)OC1C2CCC1C([N+]1(C)CCCCC1)CC2 (stereo not given) | . | . | 72.8 | . | 72.9 | .
N#Cc1cn(CC(=O)O)c2ccccc12 | 70.4 | . | . | . | / | / | A3G conf=.;UDG ctr A3G=.
CC(/C=N/n1c(-c2ccco2)n[nH]c1=S)=C\c1ccco1 | 61.9 | / | . | . | / | / | A3G conf=58.5;UDG ctr A3G=.
CCN1CCN(S(=O)(=O)c2ccc(Cl)c(C(=O)N(C)C(c3ccccc3)c3ccccc3)c2)CC1 | . | . | 57 | . | 64 | .
C=CCNC(=O)c1ccc2c(c1)N(CC)C(=O)c1ccccc1S2 | . | . | . | . | / | /

High-throughput results deposited in PubChem BioAssay by several laboratories.
